Assays:
[1] = test system: Human immunodeficiency virus 1; test: Antiviral activity against HIV1 isolate 063 harboring reverse transcriptase M41L/D67N/K70R/M184V/L210W/T215Y/K219E mutant gene by phenosense assay; format: functional, organism-based; conditions: Human immunodeficiency virus 1, isolate 063
Procedure, shortened: (§1)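 Recombinant-virus PhenoSense HIV assay run on a panel of 30 NRTI-resistant HIV-1 mutants and two wild-type viruses. Each virus is tested across increasing drug concentrations to give an inhibition curve and EC50. Fold change is the test recombinant EC50 divided by the EC50 of the drug-sensitive wild-type reference virus.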

[2] = test system: Human immunodeficiency virus 1; test: Antiviral activity against HIV1 71361-1 harboring reverse transcriptase 65R mutant gene infected in human PBMC by ELISA; format: functional, organism-based; conditions: Human immunodeficiency virus 1, 71361-1
Procedure, shortened: (§2)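 Fresh PBMCs pooled from at least two HIV- and HBV-seronegative donors, stimulated with PHA 4 μg/ml for 48–72 h and kept in rhIL-2 20 U/ml. Seeded at 5 × 10^4 cells/well and infected with RT-mutant HIV-1 clones at MOI ~0.1. Nine compound concentrations, triplicate wells, 7-day incubation. EC50 reported as mean ± SD of one to three independent experiments.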

[3] = test system: Human immunodeficiency virus 1; test: Antiviral activity against HIV1 isolate 067 harboring reverse transcriptase A62V/D67G/T69SVG/V75I/T215I mutant gene by phenosense assay; format: functional, organism-based; conditions: Human immunodeficiency virus 1, isolate 067; procedure, shortened: as §1
[4] = test system: Human immunodeficiency virus 1; test: Antiviral activity against HIV1 isolate 063 harboring reverse transcriptase M41L/D67N/K70R/M184V/L210W/T215Y/K219E mutant gene by phenosense assay relative to wild type; format: functional; procedure, shortened: as §1
[5] = test system: Human immunodeficiency virus 1; test: Antiviral activity against HIV1 isolate 212 harboring reverse transcriptase L210W/T215Y mutant gene by phenosense assay; format: functional, organism-based; conditions: Human immunodeficiency virus 1, isolate 212
Procedure, shortened: (§3)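 PhenoSense HIV recombinant virus assay: patient-derived HIV-1 with major NRTI resistance mutations tested against increasing drug concentrations to give inhibition curves. EC50 is the concentration giving 50% inhibition. Fold change is the test recombinant EC50 divided by the EC50 of a drug-sensitive wild-type reference virus. Panel of 30 NRTI-resistant isolates plus two wild-type viruses.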

[6] = test system: Human immunodeficiency virus 1; test: Antiviral activity against HIV1 isolate 067 harboring reverse transcriptase A62V/D67G/T69SVG/V75I/T215I mutant gene by phenosense assay relative to wild type; format: functional; procedure, shortened: as §1
[7] = test system: Human immunodeficiency virus 1; test: Antiviral activity against HIV1 isolate 185 harboring reverse transcriptase T215Y mutant gene by phenosense assay; format: functional, organism-based; conditions: Human immunodeficiency virus 1, isolate 185; procedure, shortened: as §1
[8] = test system: Human immunodeficiency virus 1; test: Antiviral activity against HIV1 isolate 162 harboring reverse transcriptase A62V/V75I/F77L/Y115F/F116Y/Q151M/M184V mutant gene by phenosense assay relative to wild type; format: functional; procedure, shortened: as §1
[9] = test system: Human immunodeficiency virus 1; test: Antiviral activity against HIV1 isolate 203 harboring reverse transcriptase M41L/L210W/T215Y/M184V mutant gene by phenosense assay; format: functional, organism-based; conditions: Human immunodeficiency virus 1, isolate 203; procedure, shortened: as §3
[10] = test system: Human immunodeficiency virus 1; test: Antiviral activity against HIV1 7303-3 harboring reverse transcriptase 41L/44D/67N/69D/118I/210W/215Y mutant gene infected in human PBMC by ELISA; format: functional, organism-based; conditions: Human immunodeficiency virus 1, 7303-3; procedure, shortened: as §2
[11] = test system: Human immunodeficiency virus 1; test: Antiviral activity against HIV1 52534-2 harboring reverse transcriptase 41L//74V/210W/215Y/184V/69SSS mutant gene infected in human PBMC by ELISA; format: functional, organism-based; conditions: Human immunodeficiency virus 1, 52534-2; procedure, shortened: as §2
[12] = test system: Human immunodeficiency virus 1; test: Antiviral activity against HIV1 isolate 070 harboring reverse transcriptase 65R/S68G mutant gene by phenosense assay; format: functional, organism-based; conditions: Human immunodeficiency virus 1, isolate 070; procedure, shortened: as §1
[13] = test system: Human immunodeficiency virus 1; test: Antiviral activity against HIV1 isolate 066 harboring reverse transcriptase 184V mutant gene by phenosense assay; format: functional, organism-based; conditions: Human immunodeficiency virus 1, isolate 066; procedure, shortened: as §1
[14] = test system: Human immunodeficiency virus 1; test: Antiviral activity against HIV1 isolate 215 harboring reverse transcriptase D67N/K70E mutant gene by phenosense assay; format: functional, organism-based; conditions: Human immunodeficiency virus 1, isolate 215; procedure, shortened: as §3
[15] = test system: Human immunodeficiency virus 1; test: Antiviral activity against HIV1 isolate 060 harboring reverse transcriptase M41L/D67N/K70R/L210W/T215Y/K219E mutant gene by phenosense assay; format: functional, organism-based; conditions: Human immunodeficiency virus 1, isolate 060; procedure, shortened: as §1
[16] = test system: Human immunodeficiency virus 1; test: Antiviral activity against HIV1 isolate 058 harboring reverse transcriptase M41L/D67N/K70R/L210W/T215F/K219Q mutant gene by phenosense assay; format: functional, organism-based; conditions: Human immunodeficiency virus 1, isolate 058; procedure, shortened: as §1
[17] = test system: Human immunodeficiency virus 1; test: Antiviral activity against HIV1 isolate 162 harboring reverse transcriptase A62V/V75I/F77L/Y115F/F116Y/Q151M/M184V mutant gene by phenosense assay; format: functional, organism-based; conditions: Human immunodeficiency virus 1, isolate 162; procedure, shortened: as §1
[18] = test system: Human immunodeficiency virus 1; test: Antiviral activity against HIV1 isolate 217 harboring reverse transcriptase D67N/K70E/M184V mutant gene by phenosense assay; format: functional, organism-based; conditions: Human immunodeficiency virus 1, isolate 217; procedure, shortened: as §3
[19] = test system: Human immunodeficiency virus 1; test: Antiviral activity against HIV1 isolate 166 harboring reverse transcriptase L74V mutant gene obtained as site-directed mutant of NL4-3 by phenosense assay relative to wild type; format: functional; procedure, shortened: as §1
[20] = test system: Human immunodeficiency virus 1; test: Antiviral activity against HIV1 isolate 204 harboring reverse transcriptase M41L/L210W/T215Y/M184V mutant gene by phenosense assay; format: functional, organism-based; conditions: Human immunodeficiency virus 1, isolate 204; procedure, shortened: as §3
[21] = test system: Human immunodeficiency virus 1; test: Antiviral activity against HIV1 8415-2 harboring reverse transcriptase 65R/184V mutant gene infected in human PBMC by ELISA; format: functional, organism-based; conditions: Human immunodeficiency virus 1, 8415-2; procedure, shortened: as §2
[22] = test system: Human immunodeficiency virus 1; test: Antiviral activity against HIV1 isolate 056 expressing wild type reverse transcriptase gene by phenosense assay; format: functional, organism-based; conditions: Human immunodeficiency virus 1, isolate 056
Procedure, shortened: (§4)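 In the PhenoSense recombinant virus assay, virus was tested against increasing drug concentrations. EC50 came from the inhibition curve and was compared with a drug-sensitive reference virus.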

[23] = test system: Human immunodeficiency virus 1; test: Antiviral activity against HIV1 isolate 057 expressing wild type reverse transcriptase gene by phenosense assay; format: functional, organism-based; conditions: Human immunodeficiency virus 1, isolate 057; procedure, shortened: as §4
[24] = test system: Human immunodeficiency virus 1; test: Antiviral activity against HIV1 isolate 192 harboring reverse transcriptase M41L/T215Y mutant gene by phenosense assay; format: functional, organism-based; conditions: Human immunodeficiency virus 1, isolate 192; procedure, shortened: as §1
[25] = test system: Human immunodeficiency virus 1; test: Antiviral activity against HIV1 1617-1 harboring reverse transcriptase 69K/70G/75I/77L/116Y/151M/184V mutant gene infected in human PBMC by ELISA; format: functional, organism-based; conditions: Human immunodeficiency virus 1, 1617-1; procedure, shortened: as §2
[26] = test system: Human immunodeficiency virus 1; test: Antiviral activity against HIV1 isolate 066 harboring reverse transcriptase 184V mutant gene by phenosense assay relative to wild type; format: functional; procedure, shortened: as §1
[27] = test system: Human immunodeficiency virus 1; test: Antiviral activity against HIV1 isolate 211 harboring reverse transcriptase D67N/K70R/T215F/K219E/M184V mutant gene by phenosense assay relative to wild type; format: functional; procedure, shortened: as §3
[28] = test system: Human immunodeficiency virus 1; test: Antiviral activity against HIV1 isolate 160 harboring reverse transcriptase S68G/V75(I/T)/F77L/Y115F/F116Y /Q151M mutant gene by phenosense assay; format: functional, organism-based; conditions: Human immunodeficiency virus 1, isolate 160; procedure, shortened: as §1
[29] = test system: Human immunodeficiency virus 1; test: Antiviral activity against HIV1 isolate 206 harboring reverse transcriptase D67N/K70R mutant gene by phenosense assay; format: functional, organism-based; conditions: Human immunodeficiency virus 1, isolate 206; procedure, shortened: as §3
[30] = test system: Human immunodeficiency virus 1; test: Antiviral activity against HIV1 isolate 153 harboring reverse transcriptase L74V mutant gene by phenosense assay relative to wild type; format: functional; procedure, shortened: as §1
[31] = test system: Human immunodeficiency virus 1; test: Antiviral activity against HIV1 isolate 153 harboring reverse transcriptase L74V mutant gene by phenosense assay; format: functional, organism-based; conditions: Human immunodeficiency virus 1, isolate 153; procedure, shortened: as §1

## CCCCCCCCCCCCCCCCOCCCOP(=O)(O)CO[C@H](C)Cn1cnc2c(N)ncnc21 [TENOFOVIR EXALIDEX]
[1]
  EC50: 5.2 nM
[2]
  EC50: 13 nM
[3]
  EC50: 57 nM
[4]
  fold change (FC): 2.8
[5]
  EC50: 2.8 nM
[6]
  fold change (FC): 31
[7]
  EC50: 5 nM
[8]
  fold change (FC): 1.6
[9]
  EC50: 1.9 nM
[10]
  EC50: 19 nM
[11]
  EC50: 9 nM
[12]
  EC50: 3.6 nM
[13]
  EC50: 1.4 nM
[14]
  EC50: 2.1 nM
[15]
  EC50: 9.6 nM
[16]
  EC50: 8.5 nM
[17]
  EC50: 3.1 nM
[18]
  EC50: 1.5 nM
[19]
  fold change (FC): 0.8
[20]
  EC50: 2.5 nM
[21]
  EC50: 1.8 nM
[22]
  EC50: 1.7 nM
[23]
  EC50: 1.6 nM
[24]
  EC50: 3.9 nM
[25]
  EC50: 5 nM
[26]
  fold change (FC): 0.73
[27]
  fold change (FC): 1
[28]
  EC50: 3.7 nM
[29]
  EC50: 5.6 nM
[30]
  fold change (FC): 0.66
[31]
  EC50: 1.2 nM

Source: ChEMBL document CHEMBL1629690, “Development of hexadecyloxypropyl tenofovir (CMX157) for treatment of infection caused by wild-type and nucleoside/nucleotide-resistant HIV” (Antimicrob Agents Chemother, 2010)
